Records with an inconclusive call do not appear.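 How the source made its calls, unless noted: active means viability increase at or above a cutoff of the median across tested compounds plus 3 SD (cut at about 8.5% in these data, passing the limit was not always enough); inconclusive means some gains above the cutoff, reason not given; inactive means the rest.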
Key:
[1] = OD615 S. cerevisiae growth inhibition, permissive medium, pilot counter-assay, permissive growth control for S. cerevisiae lifespan shortening project (AID 705;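 active means growth inhibition above 25% in both replicates, a cutoff set 3 SD above the mean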); settings: OD615, 24 h, at 10 µM, hits give high values
Procedure, shortened: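 System: Engineered DeaD yeast | Buffer or medium: SC raffinose/galactose permissive medium | Doses: 10 µM single dose, 0.25% DMSO | Times: 24 h exposure, 30 °C | Measured by: OD615 turbidity read | Read-out: Yeast growth inhibition indicated by reduced 24 h OD615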

[2] = Restrictive medium S. cerevisiae growth inhibition, OD615, pilot screen of yeast lifespan reduction project, restrictive growth control (AID 706;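 active means growth inhibition above a set limit, 3 SD over mean compound inhibition, in both replicates, cut at about 43% in these data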;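 further: modified DeaD lifespan yeast strain shifted to restrictive glucose medium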); settings: OD615, 48 h, at 10 µM, hits give high values
Procedure, shortened: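 Assay system: engineered S. cerevisiae DeaD strain; Buffer or medium: CSMM-D glucose medium; Dosing: 10 µM compound, 0.25% DMSO; Times: cell pre-growth 4 h, compound exposure 48 h, 30 °C; Detection: absorbance (optical density) measured at 615 nm.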

[3] = viability gain of MRP-1-high H69AR cells under doxorubicin, pilot screen, MRP-1 activator project, CellTiter-Glo, duplicate (AID 807); settings: H69AR viability with doxorubicin, CellTiter-Glo luminescence; at 10 µM; hits give high values;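 further: compound pretreatment 18-22 h then 72 h combined with doxorubicin; 0% = doxorubicin alone and 100% = vehicle without doxorubicin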
[4] = growth suppression of beta-catenin knockout HCT116, pilot screen, human colon tumor cells (AID 823;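 active means cell viability at or below a set limit in both duplicate runs, the limit being the all-compound median minus 4 SD, cut at about 23% in these data, passing the limit was not always enough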;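 further: 0% = wells killed by 20 µM Hyamine and 100% = untreated DMSO cell wells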); settings: CellTiter-Glo, 60 h, at 10 µM, hits give low values
[5] = growth suppression of PTEN-deleted HCT116, pilot screen, cell-based, HCT116 clonal line, CellTiter-Glo (AID 824;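 active means viability at or below 27.92% in each of two runs, the all-compound median minus 4 SD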;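 further: 0% = 20 µM Hyamine control and 100% = vehicle cell control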); settings: 60 h, at 10 µM, hits give low values
[6] = inhibitors of the yeast RAM network, pilot screen, dse1pr::URA3 reporter, 5-FOA selection (AID 869;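 active means inhibition over a set limit, the all-compound mean plus 3 SD, in both replicate runs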;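 further: 0% = DMSO wells with no growth and 100% = 10 µM 1-NA-PP1 with full growth; RAM network block rescues cells from 5-FOA so hits raise OD615 growth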); settings: S. cerevisiae dse1pr::URA3 5-FOA growth, OD615, 2 d; at 10 µM; hits give high values; strain carries analog-sensitive mutant Cbk1 kinase
[7] = RAM signaling pathway blockade in yeast – S. cerevisiae, Pdr1DBD-CYC8 efflux-inhibited sensitized strain, primary screen (AID 1298;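 active means RAM network inhibition above 8.4% in each of two replicates, 3 SD over the compound average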;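 further: 0% = DMSO untreated cells without growth and 100% = 10 µM 1-NA-PP1 full growth; higher means more yeast growth rescued from 5-FOA killing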); settings: S. cerevisiae cbk1-as DSE1-URA3 strain, 5-FOA growth OD615, 2 d; at 50 µM; hits give high values

CC(=O)Nc1ccc(C2Nc3ccccc3C(=O)N2C2CCCCC2)cc1 (configuration not stated)
inactive: growth inhibition [1] -5.95% | growth inhibition [2] -9.11% | viability increase [3] -1.42% | viability [4] 94.9% | viability [5] 93.6% | inhibition [6] 2.73% | RAM network inhibition [7] -0.56%

COc1ccccc1CNC(=O)C1CCN(S(=O)(=O)c2cccc3cccnc23)CC1
inactive: growth inhibition [1] 5.11% | growth inhibition [2] 0.02% | viability increase [3] -1.41% | viability [4] 108% | viability [5] 97.2% | inhibition [6] -0.9% | RAM network inhibition [7] -0.93%

CCOc1ccc(C(=O)NCc2ccncc2)cc1OCC
inactive: growth inhibition [1] 8.96% | growth inhibition [2] 7.73% | viability increase [3] -0.92% | viability [4] 92.9% | viability [5] 90% | inhibition [6] 2.33% | RAM network inhibition [7] 0.83%

O=C(Nc1nnc(-c2ccc3c(c2)CCCC3)o1)C1CCCCC1
inactive: growth inhibition [1] -16.5% | growth inhibition [2] -4.87% | viability increase [3] -2.6% | viability [4] 64.5% | viability [5] 62% | inhibition [6] 3.24% | RAM network inhibition [7] 4.48%

CCC(=O)Nc1ccc(C(=O)c2ccccc2)cc1
inactive: growth inhibition [1] -6.81% | growth inhibition [2] -2.21% | viability increase [3] 2.97% | viability [4] 98.5% | viability [5] 97% | inhibition [6] 1.16% | RAM network inhibition [7] 2.9%

O=C(OCC(=O)N1CCN(C(=O)c2ccco2)CC1)c1sc2ccccc2c1Cl
inactive: growth inhibition [1] -14.3% | growth inhibition [2] -20.1% | viability increase [3] -2.74% | viability [4] 96.3% | viability [5] 102% | inhibition [6] 0.845% | RAM network inhibition [7] 5.57%

CCOCCCn1cnc2c([nH]c3cc(OC)ccc32)c1=O
inactive: growth inhibition [1] -14.1% | growth inhibition [2] -13.8% | viability increase [3] -0.55% | viability [4] 95.8% | viability [5] 96.9% | inhibition [6] 1.41% | RAM network inhibition [7] 5.51%

Cc1cc(CN2C(=O)c3ccccc3C2=O)cc(N2CCOCC2)c1
inactive: growth inhibition [1] -9.23% | growth inhibition [2] -10.3% | viability increase [3] -2.19% | viability [4] 95% | viability [5] 87.7% | inhibition [6] 0.76% | RAM network inhibition [7] 1.4%

CC(C)(C)c1nnc2sc(SCC(=O)c3cccs3)nn2c1=O
inactive: growth inhibition [1] -4.01% | growth inhibition [2] -13.1% | viability increase [3] -6% | viability [4] 71.1% | viability [5] 81.8% | inhibition [6] 2.62% | RAM network inhibition [7] 5.25%

CCOc1ccc2nc(NC(=O)COC)sc2c1
inactive: growth inhibition [1] -7.05% | growth inhibition [2] -13.8% | viability increase [3] 0.64% | viability [4] 102% | viability [5] 102% | inhibition [6] 1.05% | RAM network inhibition [7] 1.66%

O=C(NC1CCCCC1)C(c1ccccc1)N1CCCC1 (configuration not stated)
inactive: growth inhibition [1] 1.67% | growth inhibition [2] -3.42% | viability increase [3] -1.59% | viability [4] 96.6% | viability [5] 97.7% | inhibition [6] 1.43% | RAM network inhibition [7] 5.5%

Cc1ccc(C(=O)Nc2cccc(C(=O)O)c2)cc1S(=O)(=O)N1CCCCC1
inactive: growth inhibition [1] 5.02% | growth inhibition [2] 11.4% | viability increase [3] 0.18% | viability [4] 96% | viability [5] 100% | inhibition [6] 1.35% | RAM network inhibition [7] 0.1%

Cc1nnc(SCC(=O)NC(C)c2ccccc2)[nH]c1=O (configuration not stated)
inactive: growth inhibition [1] -10.9% | growth inhibition [2] -9.25% | viability increase [3] -1.16% | viability [4] 101% | viability [5] 99.3% | inhibition [6] 4.54% | RAM network inhibition [7] 5.85%

CCn1nnc(NC(=O)c2ccc(C(C)(C)C)cc2)n1
inactive: growth inhibition [1] -24.7% | growth inhibition [2] -6.88% | viability increase [3] -0.53% | viability [4] 90.2% | viability [5] 90.9% | inhibition [6] 1.79% | RAM network inhibition [7] -0.37%

CCOc1ccccc1NC(=O)Cn1cnc2c(nnn2-c2cccc(OC)c2)c1=O
inactive: growth inhibition [1] -2.45% | growth inhibition [2] -1.71% | viability increase [3] -1.23% | viability [4] 87.2% | viability [5] 73.3% | inhibition [6] 3.82% | RAM network inhibition [7] 4.89%

CN(CCNC(=O)C1CC(=O)N(C2CCCC2)C1)Cc1ccccc1 (configuration not stated)
inactive: growth inhibition [1] -2.86% | growth inhibition [2] 0.485% | viability increase [3] -0.98% | viability [4] 98.6% | viability [5] 98.3% | inhibition [6] 0.74% | RAM network inhibition [7] 0.52%

COc1cc(C(=O)Oc2ccccc2N)cc(OC)c1OC
inactive: growth inhibition [1] -19.6% | growth inhibition [2] 11.3% | viability increase [3] -2.84% | viability [4] 102% | viability [5] 96% | inhibition [6] -0.31% | RAM network inhibition [7] 1.19%

COc1ccc(-c2nnc(NC(=O)C(C)C)o2)cc1
inactive: growth inhibition [1] 2.56% | growth inhibition [2] 6.86% | viability increase [3] -1.77% | viability [4] 103% | viability [5] 102% | inhibition [6] 1.23% | RAM network inhibition [7] 4.26%

COc1cc2c(C(=O)NCc3ccccn3)cn(CC(C)C)c(=O)c2cc1OC
inactive: growth inhibition [1] -6.14% | growth inhibition [2] -28.3% | viability increase [3] -3.77% | viability [4] 104% | viability [5] 92.4% | inhibition [6] 1.55% | RAM network inhibition [7] 1.16%

O=C(c1ccc(CS(=O)(=O)c2ccc(Br)cc2)o1)N1CCCCCC1
inactive: growth inhibition [1] -9.29% | growth inhibition [2] -18.8% | viability increase [3] -2.25% | viability [4] 87.9% | viability [5] 92.2% | inhibition [6] 0.185% | RAM network inhibition [7] 9.94%

O=C1c2ccccc2C(Nc2ccc(S(=O)(=O)N3CCCCC3)cc2)N1c1ccccn1 (configuration not stated)
inactive: growth inhibition [1] -3.39% | growth inhibition [2] -7.4% | viability increase [3] -4.22% | viability [4] 67.8% | viability [5] 65.4% | inhibition [6] 2.17% | RAM network inhibition [7] 3.68%

O=C(CCc1ccccc1)Nc1ccc(NC(=O)c2ccco2)cc1
inactive: growth inhibition [1] -5.04% | growth inhibition [2] 0.64% | viability increase [3] -1.63% | viability [4] 103% | viability [5] 93.7% | inhibition [6] 1.44% | RAM network inhibition [7] 2.56%

Fc1cc(Br)ccc1Nc1nc2ccccc2n2nnnc12
inactive: growth inhibition [1] -15.9% | growth inhibition [2] -15% | viability increase [3] -4.01% | viability [4] 91.5% | viability [5] 87.2% | inhibition [6] 1.94% | RAM network inhibition [7] 5.36%

CCCCC(CC)CNC(=O)c1[nH]c(C)c(C(C)=O)c1C (configuration not stated)
inactive: growth inhibition [1] 9.77% | growth inhibition [2] -2.26% | viability increase [3] -1.78% | viability [4] 41.7% | viability [5] 63.8% | inhibition [6] 1.91% | RAM network inhibition [7] 1.29%

Cc1onc(-c2ccccc2Cl)c1C(=O)Nc1c(C)n(C)n(-c2ccccc2)c1=O
inactive: growth inhibition [1] -7.2% | growth inhibition [2] 3.75% | viability increase [3] 0.84% | viability [4] 104% | viability [5] 103% | inhibition [6] 0.355% | RAM network inhibition [7] 3.34%

CCN1CCc2c(sc(NC(=O)c3ccc(S(=O)(=O)N4CCOCC4)cc3)c2C(N)=O)C1
inactive: growth inhibition [1] -2.02% | growth inhibition [2] -1.51% | viability increase [3] -2.7% | viability [4] 86.8% | viability [5] 87.2% | inhibition [6] 1.45% | RAM network inhibition [7] 0.16%

Cc1cc(Nc2ccc(C(C)C)cc2)n2ncnc2n1
inactive: growth inhibition [1] -6.6% | growth inhibition [2] 7.39% | viability increase [3] -0.35% | viability [4] 95.2% | viability [5] 85.2% | inhibition [6] 0.465% | RAM network inhibition [7] 5.75%

CCOC(=O)Cc1csc(NC(=O)COc2ccc(OC)cc2)n1
inactive: growth inhibition [1] -22.4% | growth inhibition [2] -8.99% | viability increase [3] -2.2% | viability [4] 97.2% | viability [5] 92.2% | inhibition [6] 1.89% | RAM network inhibition [7] 0.64%

O=C1C(O)CC2c3ccccc3CC3(CCCC3)N12 (configuration not stated)
inactive: growth inhibition [1] -14.1% | growth inhibition [2] -11.3% | viability increase [3] -0.65% | viability [4] 99.4% | viability [5] 90.4% | inhibition [6] 0.65% | RAM network inhibition [7] 8.18%

CC(=O)NC(CCS(C)(=O)=O)C(=O)Nc1cc(Cl)ccc1Cl (configuration not stated)
inactive: growth inhibition [1] -14.6% | growth inhibition [2] -17.2% | viability increase [3] 0.37% | viability [4] 105% | viability [5] 92% | inhibition [6] 2.08% | RAM network inhibition [7] 2.67%

O=C(CSc1nc2ccccc2c(=O)[nH]1)N1CCCCC1
inactive: growth inhibition [1] -16.2% | growth inhibition [2] -5.08% | viability increase [3] -2.69% | viability [4] 98.7% | viability [5] 84.7% | inhibition [6] 0.395% | RAM network inhibition [7] -0.51%

COc1cc(NC(=O)c2cc3c(=O)n(C)c4ccccc4c3n2C)cc(OC)c1OC
inactive: growth inhibition [1] 1.8% | growth inhibition [2] 7.94% | viability increase [3] -3.3% | viability [4] 106% | viability [5] 95.7% | inhibition [6] 3.3% | RAM network inhibition [7] 5.77%

CSC1=NCCN1C(=O)Cc1ccc(F)cc1
inactive: growth inhibition [1] -0.72% | growth inhibition [2] 0.85% | viability increase [3] 2.96% | viability [4] 105% | viability [5] 103% | inhibition [6] 0.725% | RAM network inhibition [7] 4.04%

Cn1c(Cn2c(=O)sc3ccccc32)nnc1SCC(=O)N1CCc2ccccc21
inactive: growth inhibition [1] -8.97% | growth inhibition [2] -4.5% | viability increase [3] -1.09% | viability [4] 86.1% | viability [5] 92.6% | inhibition [6] 2.98% | RAM network inhibition [7] 2.79%

Cc1sc2nc(NCCO)[nH]c(=O)c2c1C
inactive: growth inhibition [1] -15.5% | growth inhibition [2] -23.2% | viability increase [3] -2.72% | viability [4] 107% | viability [5] 97.2% | inhibition [6] 0.885% | RAM network inhibition [7] -1.79%

O=C(O)c1ccc(NS(=O)(=O)c2ccc3c(c2)OCCO3)cc1
inactive: growth inhibition [1] 4.96% | growth inhibition [2] -3.53% | viability increase [3] 0.04% | viability [4] 107% | viability [5] 108% | inhibition [6] 0.975% | RAM network inhibition [7] 1.55%

— PubChem BioAssay
